RAD52 inh = RAD52 (human) annealing inhibition; P43351; recombinant RAD52 DNA annealing, FRET fluorescence; inhibition, % at 18.7 µM; 0.46% of 360,000 active; AID 651710;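 active = every replicate showing at least 50% inhibition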
CAL PDZ FP-1 = blocks peptide binding to human CAL PDZ domain; AID 504414; inhibition, % at 20 µM; purified CAL PDZ, TMR-peptide fluorescence polarization, 1 h; 0.02% of 330,000 active; Q9HD26;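 active = highest replicate inhibition of at least 40%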;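 note: plate controls were DMSO neutral control wells for no effect and unlabeled competitor peptide control wells for full effect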
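Material: tagged CAL PDZ domain; buffer or medium: 25 mM sodium phosphate pH 7.4, 150 mM NaCl, TCEP, IgG, Thesit; compound dosing: single point, 20 µM; schedule: 1 h incubation at room temperature before polarization reading; measured by: FP readout, S and P plane fluorescence; read-out basis: percent inhibition from loss of millipolarization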
RAD54 inh = RAD54 (human) branch migration inhibition; RAD54 Holliday junction branch migration, FAM/BHQ fluorescence; AID 602329; 0.14% of 360,000 active; inhibition, % at 10.4 µM; Q92698;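 active = mean normalized replicate activity at least 40 and at least half of replicates scoring 40 or more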;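 note: 0% = median of neutral control wells and 100% = median of positive control wells; inhibitors cause a drop in the FAM fluorescence signal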
CAL PDZ FP-2 = blocks peptide binding to the human CAL PDZ domain. purified CAL PDZ, TMR-peptide fluorescence polarization, 1 h. AID 602252. 0.92% of 300,000 active. Q9HD26. inhibition, % at 24.9 µM;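 active = mean inhibition of at least 30% with at least half of replicates also reaching 30%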;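 note: 0% = DMSO neutral control and 100% = excess unlabeled competitor peptide PRC23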
PDI turbidity = blocks human protein disulfide isomerase activity; 0.052% of 350,000 active; PDI insulin aggregation turbidity, A650, 90 min; inhibition, % at 10 µM; P07237; AID 588391;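 active = mean inhibition across replicates of 30% or more, whatever share of single replicates reach that level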
ERp5 inh = blocks human ERp5 reductase activity on insulin; Q15084; ERp5 insulin aggregation, absorbance 650 nm, 90 min; inhibition, % at 9.99 µM; 0.05% of 350,000 active; AID 651711;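 active = mean replicate inhibition above about 25%, with every replicate also reaching it, limit read from the data, passing the limit was not always enough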
Target sequence (Q15084 whole entry, looked up): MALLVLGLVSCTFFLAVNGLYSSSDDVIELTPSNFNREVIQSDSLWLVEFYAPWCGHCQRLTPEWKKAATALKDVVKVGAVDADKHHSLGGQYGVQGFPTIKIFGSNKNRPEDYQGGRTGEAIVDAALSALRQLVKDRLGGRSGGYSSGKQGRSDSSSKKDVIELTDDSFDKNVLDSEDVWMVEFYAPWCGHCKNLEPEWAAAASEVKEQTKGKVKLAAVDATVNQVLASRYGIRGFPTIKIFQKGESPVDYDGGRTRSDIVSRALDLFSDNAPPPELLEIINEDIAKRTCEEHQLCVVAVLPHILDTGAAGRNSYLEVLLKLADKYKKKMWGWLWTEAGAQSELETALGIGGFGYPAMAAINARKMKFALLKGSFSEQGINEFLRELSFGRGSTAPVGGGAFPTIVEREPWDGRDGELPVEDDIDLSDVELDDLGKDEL
* marks the source's active call; other numbers are inactive results; ! = not active in a repeat. Only some compounds are listed: those with a hit (about 1% of all), similar ones and a draw of the others.

Screening Cc1nn(C(C)(C)C)c(OC(=O)c2ccco2)c1Sc1ccccc1 returned RAD54 inh 3.7, CAL PDZ FP-2 141.5* and PDI turbidity 13.7.
Screening COc1ccc(C(CNC(=O)COc2ccccc2C#N)N2CCOCC2)cc1 (centres undefined) returned CAL PDZ FP-1 -1.5, RAD54 inh -0.8, CAL PDZ FP-2 2.5 and PDI turbidity 4.5.
Screening C[C@@H]1CCCCO[C@H](CN(C)Cc2ccncc2)[C@H](C)CN([C@H](C)CO)C(=O)c2cc(NC(=O)Nc3ccc(F)cc3)ccc2O1 returned RAD54 inh 0.1.
For C[C@@H]1CCCCO[C@H](CN(C)Cc2ccc(C(=O)Nc3ccccc3N)cc2)[C@@H](C)CN([C@H](C)CO)C(=O)c2cc(NS(=O)(=O)c3ccc(F)cc3)ccc2O1 the results were RAD52 inh 58.8*, RAD54 inh 2.3 and ERp5 inh -1.8.
For O=C(Nc1ccc(N2CCOCC2)c(Cl)c1)c1cccnc1 the results were CAL PDZ FP-1 -0.9, RAD54 inh -0.5 and PDI turbidity 1.8.
Screening N#Cc1ccc(-c2ccc3c(c2)[C@@H]2[C@@H](CCN2C(=O)c2ccc(F)cc2)[C@@H](CO)N3)cc1 returned RAD54 inh 1.6.
Screening Fc1cccc2sc(N3CCCCC3)nc12 returned CAL PDZ FP-1 -0.5, RAD54 inh 3.6, CAL PDZ FP-2 36.8* and PDI turbidity 1.9.
Cc1ccc(NC2CCCN(C(=O)c3ccc4nccnc4c3)C2)cc1C (centres undefined) was read as RAD52 inh -4.7, CAL PDZ FP-1 -2.8, RAD54 inh 0.7, CAL PDZ FP-2 -7.3, PDI turbidity 3.2 and ERp5 inh -15.1.
`COc1cccc2cc(-c3ccnc(N)n3)oc12` gave RAD52 inh -7.0, CAL PDZ FP-1 9.9, RAD54 inh 1.9, CAL PDZ FP-2 77.1*, PDI turbidity 4.2 and ERp5 inh 3.7.
Screening O=C(Cc1ccncc1)N1CC(=O)N2[C@H](C1)[C@H](c1ccc(C3=CCCC3)cc1)[C@@H]2CO returned RAD52 inh -19.4 and ERp5 inh 4.3.
Cc1cccc(C(=O)OCC(=O)c2ccc3c(c2)NC(=O)CO3)c1 was read as RAD52 inh -14.3, CAL PDZ FP-1 -1.2, CAL PDZ FP-2 -5.5, PDI turbidity -1.6 and ERp5 inh 9.7.
COc1ccc(CCN(C)C(=O)C2CCN(Cc3cccc(OC)c3OC)CC2)cc1OC was read as RAD52 inh 2.9, CAL PDZ FP-1 3.8, RAD54 inh -0.8, CAL PDZ FP-2 37.2*, PDI turbidity -1.7 and ERp5 inh 1.7.
COc1ccccc1C(=O)Oc1ccccc1C(=O)Nc1ccccc1 was read as RAD52 inh -5.5, CAL PDZ FP-1 -0.6, RAD54 inh -1.2, CAL PDZ FP-2 73.6*, PDI turbidity 8.3 and ERp5 inh -2.6.
`COc1ccc(NC(=O)N(C)C[C@@H]2OCCCC[C@H](C)Oc3ccc(NC(=O)Nc4c(C)noc4C)cc3C(=O)N([C@H](C)CO)C[C@@H]2C)cc1` gave RAD52 inh 3.4, RAD54 inh 13.4 and ERp5 inh 8.2.
C[C@@H]1CCCCO[C@H](CN(C)C(=O)CCCN(C)C)[C@@H](C)CN([C@@H](C)CO)C(=O)c2cc(NC(=O)Nc3cccc4ccccc34)ccc2O1 was read as RAD52 inh 43.2, RAD54 inh 11.2 and ERp5 inh -0.2.
Screening COc1ccc(C(=O)C2CCCN(C(=O)c3ccoc3C)C2)cc1F (centres undefined) returned RAD52 inh -9.6, RAD54 inh 3.6, CAL PDZ FP-2 119.4*, PDI turbidity -1.7 and ERp5 inh -1.9.
`O=C(CSc1nnc(-c2ccccn2)n1Cc1ccccc1)Nc1ccc2c(c1)OCO2` gave RAD52 inh 2.7, RAD54 inh -4.7, CAL PDZ FP-2 32.1*, PDI turbidity 2.8 and ERp5 inh 10.8.
For O=S(=O)(c1ccccc1F)N1C[C@@H]2N[C@H](C1)C2c1ccc(/C=C/c2ccccc2)cc1 (some centres undefined) the results were RAD52 inh 74.2*! and ERp5 inh 3.4.
For COc1ccc(NC(=O)N2CCCCN3[C@H](CO)[C@@H](c4ccc(C#Cc5ccccc5)cc4)[C@H]3C2)cc1 the results were RAD52 inh 69.8*, RAD54 inh -0.8 and ERp5 inh -5.6.
For CCCNC(=O)N1CCC2(CC1)CN(S(C)(=O)=O)[C@H](CO)c1c2c2ccc(OC)cc2n1C the results were RAD52 inh 10.3 and ERp5 inh 0.2.
For Cc1ccc(S(=O)(=O)N2CCN(C(=O)CCc3nc4ccccc4c(=O)[nH]3)CC2)c(C)c1 the results were RAD52 inh -8.5, CAL PDZ FP-1 -3.4, RAD54 inh -5.2, CAL PDZ FP-2 -3.0, PDI turbidity -4.4 and ERp5 inh 26.4*.
CN1CCN(C(=O)[C@@H]2[C@@H](CO)[C@@H]3Cn4c(cccc4=O)[C@H]2N3S(=O)(=O)c2ccccc2F)CC1 was read as RAD52 inh -0.5, RAD54 inh 6.3 and ERp5 inh -2.4.
`COc1cc(COCC(O)CN2CCOCC2)cc(OC)c1OC` (centres undefined) gave CAL PDZ FP-1 -0.2, RAD54 inh -3.9, CAL PDZ FP-2 56.1* and PDI turbidity 11.7.
`Cc1nonc1NC(=O)CSc1nnc(-c2ccoc2C)n1CC(C)C` gave RAD54 inh 4.5, CAL PDZ FP-2 176.5* and PDI turbidity 10.9.
`O=C1OC(CO)CN1Cc1ccccc1` (centres undefined) gave RAD52 inh -11.7, RAD54 inh 1.0, CAL PDZ FP-2 58.0*, PDI turbidity 1.0 and ERp5 inh 0.2.
For OCCn1c(SC2CCCCC2)nc2ccccc21 the results were CAL PDZ FP-1 0.3, RAD54 inh -3.7, CAL PDZ FP-2 46.9* and PDI turbidity 5.1.
For Cc1ccc(S(=O)(=O)NCCC(=O)NC(C)CCc2ccccc2)cc1 (centres undefined) the results were RAD52 inh 0.7, CAL PDZ FP-1 -0.4, RAD54 inh -2.6, CAL PDZ FP-2 70.9*, PDI turbidity 5.6 and ERp5 inh -1.1.
Screening CC(C)c1c(O)c2c(n(-c3ccccc3)c1=O)CCCC2 returned CAL PDZ FP-1 -0.7, CAL PDZ FP-2 0.8 and PDI turbidity -0.6.
Screening COc1cccc(-c2ccc(C3[C@@H]4CN(C(=O)c5ccc(F)cc5)C[C@H]3N4)cc2)c1 (some centres undefined) returned RAD52 inh 52.0* and ERp5 inh -0.8.
C[C@H]1CCCCO[C@H](CN(C)S(=O)(=O)c2ccc(F)cc2)[C@@H](C)CN([C@@H](C)CO)C(=O)c2cc(NC(=O)Nc3ccccc3)ccc2O1 was read as RAD54 inh -21.1.
CC1=CC(C)C(CN(CCC[N+](C)(C)C)C(=O)Nc2ccccc2)C(C)C1 (centres undefined) was read as RAD52 inh -3.0, CAL PDZ FP-1 -0.4, CAL PDZ FP-2 42.1*, PDI turbidity -4.0 and ERp5 inh -5.0.
